Bioassay records deposited in PubChem by several laboratories.
SENP6 block – inhibitors of human SENP6 protease. Q9GZR1. Recombinant SENP6 catalytic domain, aminoluciferin luminescence. inhibition, % at 10 µM. 1.8% of 330,000 active;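 active means inhibition above about 50% at the single tested dose, limit read from the data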
SENP7 inh – inhibitors of human SENP7 protease; Q9BQF6; recombinant SENP7, Z-RLRGG-aminoluciferin luminescence, 40 min; inhibition, % at 5 µM; 1.5% of 330,000 active; AID 434973;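 active means inhibition above about 50% at the single test dose, limit read from the data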
Target sequence (Q9BQF6 706-1050 limits assumed): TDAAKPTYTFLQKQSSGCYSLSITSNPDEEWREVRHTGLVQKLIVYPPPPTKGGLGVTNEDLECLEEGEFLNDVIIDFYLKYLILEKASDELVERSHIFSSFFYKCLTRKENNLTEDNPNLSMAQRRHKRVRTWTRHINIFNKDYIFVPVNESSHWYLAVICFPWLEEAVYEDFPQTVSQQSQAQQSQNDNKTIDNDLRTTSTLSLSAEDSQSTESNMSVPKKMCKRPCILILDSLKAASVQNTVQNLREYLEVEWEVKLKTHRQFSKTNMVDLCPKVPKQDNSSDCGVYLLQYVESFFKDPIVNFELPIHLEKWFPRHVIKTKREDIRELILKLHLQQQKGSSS
HSP90 inh – inhibitors of HSP90 luciferase refolding in rabbit reticulocyte lysate. luciferase refolding luminescence, 3 h. inhibition, % at 5.6 µM. 0.91% of 290,000 active. AID 1789;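 active means inhibition above the screen-wide mean plus 3 SD, computed separately per campaign, cut at about 16% in these data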;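 further: inhibitors lower the luminescence because luciferase stays unfolded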
SENP8 block-1 – inhibitors of human SENP8 protease; Q96LD8; recombinant SENP8, Nedd8 substrate fluorescence; inhibition, % at 20 µM; 0.64% of 360,000 active; in the data active means inhibition mostly above about 40%, no sharp cut-off; inactive means mostly below about 27%
Target sequence (Q96LD8 whole entry, looked up): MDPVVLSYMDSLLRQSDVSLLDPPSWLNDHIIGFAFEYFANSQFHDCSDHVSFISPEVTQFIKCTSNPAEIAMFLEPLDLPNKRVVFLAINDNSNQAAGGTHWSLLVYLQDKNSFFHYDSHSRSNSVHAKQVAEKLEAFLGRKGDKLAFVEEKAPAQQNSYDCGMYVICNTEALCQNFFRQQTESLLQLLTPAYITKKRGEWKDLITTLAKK
SENP8 block-2 – inhibitors of human SENP8 protease; Q96LD8; purified SENP8, Z-RLRGG-aminoluciferin cleavage, luminescence; inhibition, % at 10 µM; 1.2% of 330,000 active; in the data active means inhibition above about 50%
SENP1 inh – SENP1 (human) catalytic domain inhibition | inhibition, % at 10 µM | 0.21% of 360,000 active | recombinant SENP1 catalytic domain, CyPet-SUMO1-YPet FRET cleavage | Q9P0U3;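 active means inhibition at least 30% at 10 µM, raw YFP signal under a set limit, fluorescence ratio 0.5 to 1.5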
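system = hSENP1 catalytic domain, recombinant | reagent = SFCypet-SUMO1-SFYpet substrate at 25 nM | doses = one dose per compound, 10 µM, 0.5% DMSO | incubation = enzyme reaction for 50 min at room temperature, dark | measured by = FRET, CFP and YFP emission | controls = no-enzyme low, enzyme-DMSO high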
HSP90 confirm – confirmation of HSP90 inhibitors | shares compounds with HSP90 inh | AID 1846 | inhibition, % at 5.9 µM | rabbit reticulocyte lysate, luciferase refolding luminescence, 3 h | 64% of 2,300 active; in the data active means inhibition above about 18%
FLuc counter – firefly luciferase inhibition, HSP90 counter-screen. 48% of 2,300 active. purified native firefly luciferase, luminescence. inhibition, % at 5.9 µM. AID 1847. shares compounds with HSP90 inh;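 active means inhibition above the mean inhibition of all tested sample wells plus 3 SD, cut at about 10% in these data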
SENP8 conf – confirmation of human SENP8 protease inhibitors; shares compounds with SENP7 inh; Recombinant SENP8, Z-RLRGG-aminoluciferin luminescence, 60 min; inhibition, % at 12.5 µM; 40% of 6,200 active; AID 488912;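 active means mean inhibition across replicates above about 50%, limit read from the data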
SENP6 confirm – human SENP6 inhibition, confirmed | 58% of 6,200 active | AID 488915 | inhibition, % at 12.5 µM | shares compounds with SENP7 inh | recombinant SENP6, Z-RLRGG-aminoluciferin luminescence
SENP7 confirm – human SENP7 inhibition, confirmed | shares compounds with SENP7 inh | recombinant SENP7, Z-RLRGG-aminoluciferin luminescence, 40 min | inhibition, % at 12.5 µM | 69% of 6,200 active | AID 488917
Casp3 select – caspase-3 inhibition (SENP selectivity assay); purified caspase-3, Z-DEVD-aminoluciferin luminescence, 60 min; shares compounds with SENP7 inh; inhibition, % at 12.5 µM; 60% of 6,200 active;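 active means mean inhibition above about 50%, limit read from the data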
Luc interf – luminescence interference (SENP counter-screen); shares compounds with SENP7 inh; inhibition, % at 12.5 µM; Pre-incubated SENP8/Z-RLRGG-aminoluciferin, luciferase luminescence interference; 39% of 6,200 active;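 active means mean inhibition above about 50% when retested at one dose, limit read from the data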
Of the large screens only hits and unclear results are named; the others gave an inactive call (follow-up assays come after a bar, where shown). In the library only some 2.9% were active in any assay of this set; here they are far more common.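 How the source made its calls, unless noted: active means mean inhibition above about 50% in the one-dose retest (limit read from the data); inactive means the rest.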

CCNC(=S)NNC(=O)c1cc(-c2ccc(OCC)cc2)nc2ccccc12	SENP6 block 93.5, SENP7 inh 94.6, HSP90 inh 50.0, SENP8 block-2 93.8 | HSP90 confirm 73.6 | FLuc counter 25.3 | SENP8 conf 97.5 | SENP6 confirm 98.2 | SENP7 confirm 102.0 | Casp3 select 97.7 | Luc interf inactive
CCc1ccc(OCc2ccc(C(=O)O)o2)cc1	SENP6 block 90.5, SENP7 inh 86.5, HSP90 inh 95.6, SENP8 block-2 90.4 | HSP90 confirm 93.9 | FLuc counter 67.9 | SENP8 conf 94.9 | SENP6 confirm 94.9 | SENP7 confirm 99.9 | Casp3 select 52.1 | Luc interf 93.8
CCC(=O)N(CCC(Cc1ccccc1)c1ccco1)Cc1ccco1 (stereo not given)	none
O=C(Nc1ccccc1)Nc1ccc(C(=O)N2CCCC2)cc1	SENP6 block 96.8, SENP7 inh 97.1, HSP90 inh 22.2, SENP8 block-2 93.6 | HSP90 confirm 42.8 | FLuc counter 20.1 | SENP8 conf 96.5 | SENP6 confirm 96.9 | SENP7 confirm 101.7 | Casp3 select 97.8 | Luc interf 74.0
NC(=O)c1ccc(F)cc1	none
COc1ccccc1N=Nc1nc(-c2ccccc2)c(-c2ccccc2)[nH]1	none (no result: SENP6 block, SENP7 inh, SENP8 block-2)
CC(C)c1cc(C(N)=O)c(NC(=O)c2cccc(COc3ccc(Cl)cc3)c2)s1	SENP6 block 84.3, HSP90 inh 49.0 | HSP90 confirm 71.3 | FLuc counter 68.6 | SENP8 conf 97.5 | SENP6 confirm 95.0 | SENP7 confirm 99.2 | Casp3 select inactive | Luc interf 91.1
CCc1ccc(NC(=O)c2cnn3ccccc23)cc1	SENP6 block 90.7, SENP7 inh 94.7, HSP90 inh 65.3, SENP8 block-2 88.8 | HSP90 confirm 78.3 | FLuc counter 71.1 | SENP8 conf 93.2 | SENP6 confirm 94.0 | SENP7 confirm 100.6 | Casp3 select 92.6 | Luc interf 93.5
O=C(Nc1cccc(O)c1)c1noc2c1CCc1ccccc1-2	SENP6 block 97.2, SENP7 inh 98.6, HSP90 inh 40.2, SENP8 block-2 95.5 | HSP90 confirm 60.7 | FLuc counter 53.7 | SENP8 conf 94.5 | SENP6 confirm 95.7 | SENP7 confirm 102.5 | Casp3 select 93.5 | Luc interf 92.5
CC1CCN(C(=O)c2nc[nH]c2C(=O)O[C@H](C)c2ccccc2)CC1	none (no result: HSP90 inh)
COc1ccc(S(=O)(=O)NCC2CCCN(Cc3cn(C)nc3C)C2)cc1 (stereo not given)	none
CCc1ccn2cc(-c3cc(-c4ccccc4)no3)nc2c1	SENP6 block 93.0, SENP7 inh 96.5, HSP90 inh 82.2, SENP8 block-2 89.7 | HSP90 confirm 86.4 | FLuc counter 84.3 | SENP8 conf inactive | SENP6 confirm 92.6 | SENP7 confirm 76.6 | Casp3 select 61.7 | Luc interf inactive
C[C@@H]1CN([C@H](C)CO)C(=O)c2cc(Br)cnc2O[C@@H]1CN(C)Cc1ccc(-c2ccccc2)cc1	none (no result: SENP6 block, SENP7 inh, HSP90 inh, SENP8 block-2)
O=C(Nc1ccncc1)c1cccc(S(=O)(=O)N2CCc3ccccc32)c1	none (no result: HSP90 inh)
Cc1ccccc1OCCn1cnc2cc([N+](=O)[O-])ccc2c1=O	none
Cc1ccc(NC(=S)c2nc3ccccc3s2)cc1	SENP6 block 60.6, SENP7 inh 80.4, HSP90 inh 23.1 | HSP90 confirm 42.1 | FLuc counter 26.2 | SENP8 conf inactive | SENP6 confirm inactive | SENP7 confirm inactive | Casp3 select inactive | Luc interf inactive
CC(C)(C)OC(=O)NC(CNCc1ccccc1)Cc1ccccc1 (stereo not given)	none (no result: HSP90 inh)
Cc1ccc(Nc2ccc(C(=O)O)cc2N)cc1	SENP6 block 97.7, SENP7 inh 98.1, HSP90 inh 19.9, SENP8 block-2 94.4 (no result: SENP8 block-1, SENP1 inh) | HSP90 confirm inactive | FLuc counter inactive | SENP8 conf 97.9 | SENP6 confirm 99.0 | SENP7 confirm 102.0 | Casp3 select 89.2 | Luc interf 97.1
COc1ccc(C(=O)NC(C)CCn2cccn2)cc1OC1CCN(C(C)C)CC1 (stereo not given)	none
Cc1ccsc1/C=C1\CCc2ccccc2C1=O	SENP6 block 94.4, SENP7 inh 99.2, HSP90 inh 31.1, SENP8 block-2 96.5 | HSP90 confirm 79.4 | FLuc counter 71.1 | SENP8 conf 100.0 | SENP6 confirm 101.1 | SENP7 confirm 103.9 | Casp3 select 99.5 | Luc interf 95.9
O=C(N/N=C/c1ccc(N2CCOCC2)cc1)c1ccc(NS(=O)(=O)c2cccs2)cc1	none
O=C(NC(=O)c1ccccc1)Nc1ccccc1	SENP6 block 83.4, SENP7 inh 93.3, HSP90 inh 63.5, SENP8 block-2 76.6 | HSP90 confirm 59.5 | FLuc counter 47.2 | SENP8 conf inactive | SENP6 confirm inactive | SENP7 confirm 50.5 | Casp3 select inactive | Luc interf inactive
CC(=O)Nc1cccc(-c2csc(Nc3ccccn3)n2)c1	SENP6 block 83.9, SENP7 inh 92.0, HSP90 inh 19.0, SENP8 block-2 78.8 | HSP90 confirm inactive | FLuc counter inactive | SENP8 conf 88.1 | SENP6 confirm 86.8 | SENP7 confirm 98.3 | Casp3 select 68.0 | Luc interf 87.6
CC(C)(C)Cc1nc(-c2ccc(Cl)cc2)no1	none
c1ccc(OCCSc2nnc3sc4ccccc4n23)cc1	SENP6 block 79.7, HSP90 inh 45.5, SENP8 block-2 68.0 | HSP90 confirm 76.2 | FLuc counter 73.9 | SENP8 conf inactive | SENP6 confirm 68.1 | SENP7 confirm 88.4 | Casp3 select 78.4 | Luc interf 74.6
CSCc1cc(C(=O)NC2CC2)c(N)s1	none (no result: SENP6 block, SENP7 inh, HSP90 inh, SENP8 block-2)
CC(C)(C)NC(=O)CSc1nnc(C2CC2)n1Cc1ccccc1	none
